Bioassay records as filed in PubChem.
Only some compounds are listed: those with a hit (about 2.9% of all), similar ones and a draw of the others.
MEKK3 PB1 HTS: MEKK3-MEK5 PB1 interaction, increase or decrease; bead-based flow cytometry, Alexa488-MEK5 binding to MEKK3; actives lie on both sides; 0 = blocked by unlabeled MEK5, 100 = vehicle; binding response (% of control), % at 10 µM; 1.4% of 290,000 active;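 active = binding response more than 3 SD above or below the average of its plate-row segment, actives on both sides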;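 note: Alexa488 bead fluorescence after subtracting the streptavidin-only scavenger bead signal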
Apaf1 inhib: inhibitors of human Apaf-1 apoptosome; O14727; reconstituted apoptosome caspase-3 activity, DEVD-Rh110 fluorescence; inhibition, % at 20 µM; 0.71% of 330,000 active; AID 489030; active = inhibition of at least 40% at 20 µM;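 note: plate controls were DMSO wells for no effect and DEVD-CHO caspase inhibitor wells for full effect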
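detection = Rh110 fluorescence intensity | test system = biochemical Apaf-1 apoptosome reconstitution | also added = cytochrome c and DEVD-Rh110 substrate | schedule = 30 min plus 50 min, RT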
UBC13 inh: blocks human UBC13 polyubiquitin chain formation; inhibition, % at 20 µM; TR-FRET; P61088; 0.47% of 330,000 active; in the data active = inhibition above about 45%, passing the limit was not always enough
Target sequence (P61088 whole entry, looked up): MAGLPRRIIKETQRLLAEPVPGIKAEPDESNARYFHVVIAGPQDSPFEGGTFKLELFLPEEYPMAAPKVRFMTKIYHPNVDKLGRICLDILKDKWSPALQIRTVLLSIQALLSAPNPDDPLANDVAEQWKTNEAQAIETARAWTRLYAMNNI
MEKK2mut PB1 HTS: signal of MEK5 binding to mutant human MEKK2 PB1 domain | bead flow cytometry, Alexa488-MEK5 binding to MEKK2 mutant | percent response, % at 10 µM | 0.35% of 290,000 active | AID 1530; in the data active = percent response above about 24%, passing the limit was not always enough
MEKK2wt PB1 HTS: raises or lowers MEK5 binding to wildtype human MEKK2 PB1 domain. bead flow cytometry, Alexa488-MEK5 binding to MEKK2 WT; actives lie on both sides. AID 1531. 1.1% of 290,000 active. binding response (% of control), % at 10 µM; in the data active = binding response below about 67% or above about 130%
MEKK2wt confirm: raises or lowers MEK5 binding to wildtype human MEKK2, retest; shares compounds with MEKK3 PB1 HTS; bead flow cytometry, Alexa488-MEK5 binding to MEKK2 WT; actives lie on both sides; binding response (% of control), % at 10 µM; 2.4% of 5,900 active; in the data active = binding response below about 16% or above about 210%; inactive = in between
MEKK2mut-MEK5: signal of MEK5 binding to mutant human MEKK2, retest. shares compounds with MEKK3 PB1 HTS. bead flow cytometry, Alexa488-MEK5 binding to MEKK2 mutant. percent response, % at 10 µM. 2% of 5,900 active. AID 1893; in the data active = percent response mostly above about 71%, no sharp cut-off; inactive = mostly below about 38%;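 note: higher means compound restores mutant binding toward wildtype level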
MEKK3-MEK5 inh: confirmation of inhibitors of MEK5 binding to human MEKK3 | AID 1894 | bead flow cytometry, Alexa488-MEK5 binding to MEKK3; hits give low values | 1.8% of 5,900 active | binding response (% of control), % at 10 µM | shares compounds with MEKK3 PB1 HTS;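 active = binding response below 72% of control, or above a set upper limit, though filed actives all read lower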;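 note: 100% = DMSO only wells and 0% = binding blocked by excess unlabeled MEK5; lower values mean stronger disruption of MEK5 binding to MEKK3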
* marks the source's active call; other numbers are inactive results; . = not tested or not shown; [ ] = dose if it differs, or a comment.

SMILES	MEKK3 PB1 HTS	Apaf1 inhib	UBC13 inh	MEKK2mut PB1 HTS	MEKK2wt PB1 HTS	MEKK2wt confirm	MEKK2mut-MEK5	MEKK3-MEK5 inh
Cc1ccc(CN(C)C(=O)CSc2nnc3n2CCCCC3)c(C)c1	.	-42	2	.	.	.	.	.
CS(=O)(=O)c1ccc(CNC(=O)[C@]2(C(F)(F)F)C[C@H](CCc3ccccc3)CCCO2)cc1	81*[inhibitor]	6	12	-6	86	93	-8	95
CC(C)C(=O)Nc1ccc(N2CCCC2)c(Cl)c1	151*	4	4	3	123	102	-1	99
COc1cccc(NC(=O)c2cc3ccccc3oc2=O)c1	106	-5	-3	3	103	.	.	.
O=C(C1CCCN(Cc2cccs2)C1)N1CCCCCC1 (stereo not given)	111	3	-5	13	115	.	.	.
O=S(=O)(Nc1ccc(N2CCOCC2)cc1)c1cccs1	92	-6	5	0	95	.	.	.
CS(=O)(=O)N1N=C(c2cccs2)CC1c1ccccc1F (stereo not given)	99	4	3	3	-4.0*[inhibitor]	102	6	105
COc1ccc(-c2csc(NC(=O)c3cccc(S(=O)(=O)N4CCN(C)CC4)c3)n2)cc1	72*[inhibitor]	21	2	-8	102	125	43	106
C=CCn1c(=O)/c(=C2/Sc3ccccc3N2CC)s/c1=C1/C(=O)NN=C1C	76	4	-91	-10	57*[inhibitor]	104	1	104
CC(C(=O)O)n1c2ccccc2c2cnn(C)c(=O)c21 (stereo not given)	104	0	-7	0	105	.	.	.
Cc1ccc(C(=O)Nc2ncccc2C)cc1S(=O)(=O)N1CCCCC1	.	40	14	.	.	.	.	.
CCN(CC)S(=O)(=O)c1cc(C(=O)Nc2cc(Cl)ccc2N2CCN(C)CC2)ccc1Cl	109	21	11	24	161*	150	33	108
O=C(Cn1cc(SCc2cccc(Cl)c2)c2ccccc21)N1CCOCC1	140*	5	11	1	111	101	-17	98
Cc1ccc(SCc2nc3ccccc3n2CC(=O)Nc2ccccc2)cc1	98	5	8	4	100	.	.	.
O=C(O)c1cccc(NC(=S)N/N=C/c2cccc(O)c2)c1	95	-3	0	-3	94	.	.	.
Cc1cc(C(=O)N/N=C/c2cc(N=Nc3ccccc3)ccc2O)n[nH]1	38*[inhibitor]	.	.	-4	66	79	-16	86
COc1ccc(N2CCN(C(=O)NC3CCCCC3)CC2)cc1	77*[inhibitor]	4	-5	-2	99	104	1	102
Cc1ccccc1C(=O)Nc1cc(S(=O)(=O)N2CCCCC2)ccc1N1CCN(C)CC1	97	0	18	-1	107	.	.	.
Cc1c(CCC(=O)NC2CC2)c(=O)oc2cc(O)ccc12	100	-4	24	2	98	.	.	.
CC(C)n1cc(CN2CCN(C)C(CCO)C2)c2ccccc21 (stereo not given)	110	1	-7	24*	112	104	3	105
CCN(CC)S(=O)(=O)c1ccc2c(c1)c(=O)c(C(=O)NCc1ccco1)cn2C	135*	-7	3	13	123	102	-6	100
COc1cc2[nH]c(=O)n(CCCC(=O)N3CC=C(c4ccccc4)CC3)c(=O)c2cc1OC	127*	24	-3	10	120	105	4	104
CCN(C(=O)Cn1cnc2c1c(=O)n(C)c(=O)n2C)C1CCS(=O)(=O)C1 (stereo not given)	.	-2	-10	.	.	.	.	.
Cc1cc2[nH]c3c(c[n+](C)c4ccccc34)c2cc1C	61	28	64*	-2	144*	201	73*	113
Cc1ccc(S(=O)(=O)NCc2cn3ccccc3n2)c(C)c1	100	-4	7	1	102	.	.	.
